{"source": "ChEMBL document CHEMBL5380838", "about": "“Novel Aryl Sulfonamide Derivatives as NLRP3 Inflammasome Inhibitors for the Potential Treatment of Cancer” (J Med Chem, 2023)", "key": {"[1]": {"molecular_target": "NACHT, LRR and PYD domains-containing protein 3 (Mus musculus) (UniProt Q8R4B8)", "sequence (Q8R4B8 whole entry, the tested form may be a part)": "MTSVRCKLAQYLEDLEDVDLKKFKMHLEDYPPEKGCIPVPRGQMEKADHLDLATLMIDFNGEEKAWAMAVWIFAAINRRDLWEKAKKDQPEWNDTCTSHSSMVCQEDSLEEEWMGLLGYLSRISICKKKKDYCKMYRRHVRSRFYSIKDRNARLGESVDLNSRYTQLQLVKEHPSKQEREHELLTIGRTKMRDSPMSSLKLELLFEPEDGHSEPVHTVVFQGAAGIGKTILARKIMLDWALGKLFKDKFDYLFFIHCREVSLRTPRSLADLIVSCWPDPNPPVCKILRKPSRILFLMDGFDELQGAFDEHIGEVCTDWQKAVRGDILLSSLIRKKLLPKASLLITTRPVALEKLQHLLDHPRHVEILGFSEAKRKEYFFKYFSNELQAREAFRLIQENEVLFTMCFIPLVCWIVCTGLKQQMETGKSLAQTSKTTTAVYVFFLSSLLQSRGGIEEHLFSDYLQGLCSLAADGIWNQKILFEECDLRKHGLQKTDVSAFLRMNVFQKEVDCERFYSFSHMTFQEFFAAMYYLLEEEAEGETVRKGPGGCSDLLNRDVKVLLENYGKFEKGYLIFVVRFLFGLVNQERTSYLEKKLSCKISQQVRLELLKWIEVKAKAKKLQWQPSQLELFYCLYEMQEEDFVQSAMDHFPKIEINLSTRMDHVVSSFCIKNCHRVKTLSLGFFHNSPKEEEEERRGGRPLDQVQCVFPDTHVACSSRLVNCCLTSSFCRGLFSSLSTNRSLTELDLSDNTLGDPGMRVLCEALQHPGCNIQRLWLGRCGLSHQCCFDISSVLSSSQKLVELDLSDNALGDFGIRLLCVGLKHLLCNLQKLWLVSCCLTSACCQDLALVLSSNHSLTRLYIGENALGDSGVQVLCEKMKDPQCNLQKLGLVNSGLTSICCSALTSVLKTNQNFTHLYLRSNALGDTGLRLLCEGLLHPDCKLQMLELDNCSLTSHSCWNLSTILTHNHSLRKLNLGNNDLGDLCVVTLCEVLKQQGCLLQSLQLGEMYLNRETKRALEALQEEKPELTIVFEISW", "test": "Inhibition of NLRP3 inflammasome activation in LPS-treated mouse BMDM cells assessed as Bz-ATP-stimulated IL-1beta level at 1 uM incubated for 30 mins followed by Bz-ATP stimulation for 30 mins by ELISA method", "assay_type": "cell-based", "conditions": "time 60.0 min", "how_it_was_run": "(§1)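 Mouse BMDMs, C57BL/6 bone marrow cells differentiated 7 days with M-CSF 10 ng/mL, seeded 5 × 10^5/well. Primed with LPS 1 µg/mL for 2 h, then compound 1 µM in serum-free medium for 30 min, then Bz-ATP 100 µM for 30 min. Supernatant IL-1β by ELISA in pg/mL and as percent inhibition. Mean ± SEM of three independent experiments in triplicate.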"}, "[2]": {"molecular_target": "NACHT, LRR and PYD domains-containing protein 3 (Mus musculus) (UniProt Q8R4B8)", "test": "Inhibition of NLRP3 inflammasome activation in LPS-treated mouse BMDM cells assessed as inhibition of Bz-ATP-stimulated IL-1beta release at 1 uM incubated for 30 mins followed by Bz-ATP stimulation for 30 mins by ELISA method relative to control", "assay_type": "cell-based", "conditions": "time 60.0 min", "how_it_was_run": "as §1"}, "[3]": {"test": "Metabolic stability in mouse liver microsomes assessed as half life measured per mg protein at 1 uM measured upto 60 mins by LC-MS/MS analysis", "assay_type": "ADME, Microsome", "how_it_was_run": "(§2)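 Pooled human or CD-1 male mouse liver microsomes at 0.5 mg/mL with test compound 1 µM in 50 mM phosphate pH 7.4 and 3 mM MgCl2, preincubated 10 min at 37 °C. Percent parent remaining vs 0 min measured by LC-MS/MS. Cli = k/microsomal conc. × 1000; mean ± SD, n = 2.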"}, "[4]": {"test": "Metabolic stability in human liver microsomes assessed as intrinsic clearance measured per mg protein at 1 uM measured upto 60 mins by LC-MS/MS analysis", "assay_type": "ADME, Microsome", "conditions": "read-out: CLH", "how_it_was_run": "as §2"}, "[5]": {"test": "Metabolic stability in human liver microsomes assessed as half life measured per mg protein at 1 uM measured upto 60 mins by LC-MS/MS analysis", "assay_type": "ADME, Microsome", "how_it_was_run": "as §2"}, "[6]": {"test": "Metabolic stability in mouse liver microsomes assessed as intrinsic clearance measured per mg protein at 1 uM measured upto 60 mins by LC-MS/MS analysis", "assay_type": "ADME, Microsome", "conditions": "read-out: CLH", "how_it_was_run": "as §2"}, "[7]": {"molecular_target": "NACHT, LRR and PYD domains-containing protein 3 (Mus musculus) (UniProt Q8R4B8)", "test": "Inhibition of NLRP3 inflammasome activation in LPS-treated mouse BMDM cells assessed as inhibition of Bz-ATP-stimulated IL-1beta release at 1 uM incubated for 30 mins followed by Bz-ATP stimulation for 30 mins by ELISA method", "assay_type": "cell-based", "conditions": "time 60.0 min", "how_it_was_run": "as §1"}}, "note": "Active and inactive are the calls of the source. The calls are words filed in the database; no cut-off is given here."}
{"smiles": "Nc1ccc(S(=O)(=O)N2CCC[C@H]2C(=O)Nc2c3c(cc4c2CCC4)CCC3)cc1", "values": [{"measurement": "Activity", "setting": "[1]", "result": 165, "unit": "pg/mL"}, {"measurement": "inhibition", "setting": "[2]", "result": 41.6, "unit": "%"}]}
{"smiles": "O=C(CCNS(=O)(=O)c1ccc([N+](=O)[O-])cc1)Nc1c2c(cc3c1CCC3)CCC2", "values": [{"measurement": "Activity", "setting": "[1]", "result": 180, "unit": "pg/mL"}, {"measurement": "inhibition", "setting": "[2]", "result": 36.5, "unit": "%"}]}
{"smiles": "Nc1ccc(S(=O)(=O)N[C@H](Cc2ccccc2)C(=O)Nc2c3c(cc4c2CCC4)CCC3)cc1", "values": [{"measurement": "Activity", "setting": "[1]", "result": 152, "unit": "pg/mL"}, {"measurement": "inhibition", "setting": "[2]", "result": 46.4, "unit": "%"}]}
{"smiles": "NCCCC[C@H](NS(=O)(=O)c1ccc([N+](=O)[O-])cc1)C(=O)Nc1c2c(cc3c1CCC3)CCC2", "values": [{"measurement": "Activity", "setting": "[1]", "result": 149, "unit": "pg/mL"}, {"measurement": "inhibition", "setting": "[2]", "result": 47.5, "unit": "%"}]}
{"smiles": "Nc1ccc(S(=O)(=O)NCCC(=O)Nc2c3c(cc4c2CCC4)CCC3)cc1", "values": [{"measurement": "Activity", "setting": "[1]", "result": 220, "unit": "pg/mL"}, {"measurement": "inhibition", "setting": "[2]", "result": 22.3, "unit": "%"}]}
{"smiles": "CC(C)C[C@H](NS(=O)(=O)c1ccc(N)cc1)C(=O)Nc1c2c(cc3c1CCC3)CCC2", "values": [{"measurement": "Activity", "setting": "[1]", "result": 194, "unit": "pg/mL"}, {"measurement": "inhibition", "setting": "[2]", "result": 31.5, "unit": "%"}]}
{"smiles": "CCOc1ccc2ccc(=O)oc2c1", "values": [{"measurement": "half-life at 1 µM", "setting": "[3]", "result": 3.3, "unit": "min"}, {"measurement": "microsomal CLint at 1 µM", "setting": "[4]", "result": 168, "unit": "µL/min/mg"}, {"measurement": "half-life at 1 µM", "setting": "[5]", "result": 8.3, "unit": "min"}, {"measurement": "microsomal CLint at 1 µM", "setting": "[6]", "result": 422, "unit": "µL/min/mg"}]}
{"smiles": "O=C(Nc1c2c(cc3c1CCC3)CCC2)[C@@H](Cc1ccccc1)NS(=O)(=O)c1ccc([N+](=O)[O-])cc1", "values": [{"measurement": "Activity", "setting": "[1]", "result": 143, "unit": "pg/mL"}, {"measurement": "inhibition", "setting": "[2]", "result": 49.5, "unit": "%"}]}
{"smiles": "O=C(Nc1c2c(cc3c1CCC3)CCC2)[C@H](Cc1ccccc1)NS(=O)(=O)c1ccc([N+](=O)[O-])cc1", "values": [{"measurement": "Activity", "setting": "[1]", "result": 227, "unit": "pg/mL"}, {"measurement": "inhibition", "setting": "[2]", "result": 19.8, "unit": "%"}]}
{"smiles": "C[C@H](NS(=O)(=O)c1ccc([N+](=O)[O-])cc1)C(=O)Nc1c2c(cc3c1CCC3)CCC2", "values": [{"measurement": "Activity", "setting": "[1]", "result": 349, "unit": "pg/mL"}, {"measurement": "inhibition", "setting": "[7]", "result": "inactive"}]}
{"smiles": "O=C(Nc1c2c(cc3c1CCC3)CCC2)[C@@H]1Cc2ccccc2CN1S(=O)(=O)c1ccc([N+](=O)[O-])cc1", "values": [{"measurement": "Activity", "setting": "[1]", "result": 131, "unit": "pg/mL"}, {"measurement": "inhibition", "setting": "[2]", "result": 53.7, "unit": "%"}]}
{"smiles": "Nc1ccc(S(=O)(=O)N2CCCC[C@H]2C(=O)Nc2c3c(cc4c2CCC4)CCC3)cc1", "values": [{"measurement": "Activity", "setting": "[1]", "result": 211, "unit": "pg/mL"}, {"measurement": "inhibition", "setting": "[2]", "result": 25.4, "unit": "%"}]}
{"smiles": "CC(C)NCC(O)COc1cccc2ccccc12", "note": "(stereo not given) [PROPRANOLOL]", "values": [{"measurement": "half-life at 1 µM", "setting": "[3]", "result": 7.3, "unit": "min"}, {"measurement": "half-life at 1 µM", "setting": "[5]", "result": 47, "unit": "min"}]}
{"smiles": "O=C(Nc1c2c(cc3c1CCC3)CCC2)[C@H](CNS(=O)(=O)c1ccc([N+](=O)[O-])cc1)c1ccccc1", "values": [{"measurement": "Activity", "setting": "[1]", "result": 156, "unit": "pg/mL"}, {"measurement": "inhibition", "setting": "[2]", "result": 44.8, "unit": "%"}]}
{"smiles": "C[C@H](NS(=O)(=O)c1ccc(N)cc1)C(=O)Nc1c2c(cc3c1CCC3)CCC2", "values": [{"measurement": "inhibition", "setting": "[2]", "result": 17.3, "unit": "%"}]}
{"smiles": "NCCCC[C@H](NS(=O)(=O)c1ccc(N)cc1)C(=O)Nc1c2c(cc3c1CCC3)CCC2", "values": [{"measurement": "Activity", "setting": "[1]", "result": 203, "unit": "pg/mL"}, {"measurement": "inhibition", "setting": "[2]", "result": 28.4, "unit": "%"}]}
{"smiles": "Nc1ccc(S(=O)(=O)N[C@@H](Cc2ccccc2)C(=O)Nc2c3c(cc4c2CCC4)CCC3)cc1", "values": [{"measurement": "Activity", "setting": "[1]", "result": 175, "unit": "pg/mL"}, {"measurement": "inhibition", "setting": "[2]", "result": 38, "unit": "%"}]}
{"smiles": "O=C(Nc1c2c(cc3c1CCC3)CCC2)[C@@H]1CCCN1S(=O)(=O)c1ccc([N+](=O)[O-])cc1", "values": [{"measurement": "Activity", "setting": "[1]", "result": 210, "unit": "pg/mL"}, {"measurement": "inhibition", "setting": "[2]", "result": 25.7, "unit": "%"}]}
{"smiles": "CC(C)C[C@H](NS(=O)(=O)c1ccc([N+](=O)[O-])cc1)C(=O)Nc1c2c(cc3c1CCC3)CCC2", "values": [{"measurement": "Activity", "setting": "[1]", "result": 131, "unit": "pg/mL"}, {"measurement": "inhibition", "setting": "[2]", "result": 53.9, "unit": "%"}]}
{"smiles": "O=C(CNS(=O)(=O)c1ccc([N+](=O)[O-])cc1)Nc1c2c(cc3c1CCC3)CCC2", "values": [{"measurement": "Activity", "setting": "[1]", "result": 344, "unit": "pg/mL"}, {"measurement": "inhibition", "setting": "[7]", "result": "inactive"}]}
{"smiles": "O=C(Nc1c2c(cc3c1CCC3)CCC2)[C@@H]1CCCCN1S(=O)(=O)c1ccc([N+](=O)[O-])cc1", "values": [{"measurement": "Activity", "setting": "[1]", "result": 135, "unit": "pg/mL"}, {"measurement": "inhibition", "setting": "[2]", "result": 52.4, "unit": "%"}]}
{"smiles": "Nc1ccc(S(=O)(=O)NCC(=O)Nc2c3c(cc4c2CCC4)CCC3)cc1", "values": [{"measurement": "Activity", "setting": "[1]", "result": 348, "unit": "pg/mL"}, {"measurement": "inhibition", "setting": "[7]", "result": "inactive"}]}
{"smiles": "CC(C)[C@H](NS(=O)(=O)c1ccc(N)cc1)C(=O)Nc1c2c(cc3c1CCC3)CCC2", "values": [{"measurement": "inhibition", "setting": "[2]", "result": 50.2, "unit": "%"}]}
{"smiles": "CC(C)[C@@H](NS(=O)(=O)c1ccc(N)cc1)C(=O)Nc1c2c(cc3c1CCC3)CCC2", "values": [{"measurement": "inhibition", "setting": "[2]", "result": 25.1, "unit": "%"}]}
{"smiles": "O=C(Nc1c2c(cc3c1CCC3)CCC2)[C@H](Cc1ccc(O)cc1)NS(=O)(=O)c1ccc([N+](=O)[O-])cc1", "values": [{"measurement": "inhibition", "setting": "[2]", "result": 34.7, "unit": "%"}]}
{"smiles": "Nc1ccc(S(=O)(=O)N[C@H](C(=O)Nc2c3c(cc4c2CCC4)CCC3)c2ccccc2)cc1", "values": [{"measurement": "Activity", "setting": "[1]", "result": 237, "unit": "pg/mL"}, {"measurement": "inhibition", "setting": "[2]", "result": 16.1, "unit": "%"}]}
